Data reported in ChEMBL document CHEMBL2417469, “Synthesis of novel analogs of 2-pyrazoline obtained from [(7-chloroquinolin-4-yl)amino]chalcones and hydrazine as potential antitumor and antimalarial agents” (Eur J Med Chem, 2013).

What was measured:
Type in all cases: functional
[1] = test system: NCI-H522; test: Cytotoxicity against human NCI-H522 cells after 48 hrs by SRB assay; settings: NCI-H522, 48 h
How it was run: (§1)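 NCI 60-cell-line screen. Cells preincubated 24 h at 37 °C, 5% CO2; time-zero plates TCA-fixed. Compounds dissolved in DMSO and tested at five concentrations (100, 10, 1.0, 0.1, 0.01 µM) for 48 h continuous exposure. Adherent cells fixed with cold TCA (10% final), then SRB stained; absorbance at 515 nm. GI50, TGI and LC50 calculated from growth relative to time-zero and untreated controls.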

[2] = test system: SK-OV-3; test: Cytotoxicity against human SKOV3 cells after 48 hrs by SRB assay; settings: SK-OV-3, 48 h; how it was run: as §1
[3] = test system: U-251; test: Cytotoxicity against human U251 cells after 48 hrs by SRB assay; settings: U-251, 48 h
How it was run: (§2)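 NCI 60-cell screen. Cells grew 24 h (37 °C, 5% CO2) before compound was added. Compounds were in DMSO and diluted in medium with gentamicin, then tested at five levels (100, 10, 1.0, 0.1, 0.01 µM) with 48 h continuous exposure. Adherent cells were fixed with TCA (10% final) and stained with 0.4% SRB, absorbance read at 515 nm. A time-zero plate was included. LC50 is the concentration giving 50% loss of protein relative to time zero.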

[4] = test system: HL-60(TB); test: Cytotoxicity against human HL-60(TB) cells after 48 hrs by SRB assay; settings: HL-60, 48 h; how it was run: as §1
[5] = test system: A498; test: Cytotoxicity against human A498 cells after 48 hrs by SRB assay; settings: A498, 48 h; how it was run: as §1
[6] = test system: TK-10; test: Cytotoxicity against human TK10 cells after 48 hrs by SRB assay; settings: TK-10, 48 h; how it was run: as §2
[7] = test system: OVCAR-4; test: Cytotoxicity against human OVCAR4 cells after 48 hrs by SRB assay; settings: OVCAR-4, 48 h; how it was run: as §1
[8] = test system: SF-295; test: Cytotoxicity against human SF295 cells after 48 hrs by SRB assay; settings: SF-295, 48 h; how it was run: as §1
[9] = test system: MOLT-4; test: Cytotoxicity against human MOLT4 cells after 48 hrs by SRB assay; settings: MOLT-4, 48 h; how it was run: as §1
[10] = test system: 786-0; test: Cytotoxicity against human 786-0 cells after 48 hrs by SRB assay; settings: 786-0, 48 h; how it was run: as §1
[11] = test system: NCI/ADR-RES; test: Cytotoxicity against human NCI/ADR-RES cells after 48 hrs by SRB assay; how it was run: as §1
[12] = test system: Hs-578T; test: Cytotoxicity against human Hs578T cells after 48 hrs by SRB assay; how it was run: as §1
[13] = test system: Malme-3M; test: Cytotoxicity against human MALME-3M cells after 48 hrs by SRB assay; how it was run: as §1
[14] = test system: NCI-H23; test: Cytotoxicity against human NCI-H23 cells after 48 hrs by SRB assay; settings: NCI-H23, 48 h; how it was run: as §1
[15] = test system: UO-31; test: Cytotoxicity against human UO31 cells after 48 hrs by SRB assay; settings: UO-31, 48 h; how it was run: as §2
[16] = test system: MDA-MB-468; test: Cytotoxicity against human MDA-MB-468 cells after 48 hrs by SRB assay; settings: MDA-MB-468, 48 h; how it was run: as §1
[17] = test system: MDA-MB-435; test: Cytotoxicity against human MDA-MB-435 cells after 48 hrs by SRB assay; settings: MDA-MB-435, 48 h; how it was run: as §1
[18] = test system: MCF7; test: Cytotoxicity against human MCF7 cells after 48 hrs by SRB assay; settings: MCF7, 48 h; how it was run: as §1
[19] = test system: ACHN; test: Cytotoxicity against human ACHN cells after 48 hrs by SRB assay; how it was run: as §1
[20] = test system: SNB-75; test: Cytotoxicity against human SNB75 cells after 48 hrs by SRB assay; settings: SNB-75, 48 h; how it was run: as §2
[21] = test system: OVCAR-3; test: Cytotoxicity against human OVCAR3 cells after 48 hrs by SRB assay; settings: OVCAR-3, 48 h; how it was run: as §1
[22] = test system: DU-145; test: Cytotoxicity against human DU145 cells after 48 hrs by SRB assay; settings: DU-145, 48 h; how it was run: as §1
[23] = test system: BT-549; test: Cytotoxicity against human BT549 cells after 48 hrs by SRB assay; settings: BT-549, 48 h; how it was run: as §1
[24] = test system: OVCAR-5; test: Cytotoxicity against human OVCAR5 cells after 48 hrs by SRB assay; settings: OVCAR-5, 48 h; how it was run: as §1
[25] = test system: NCI-H460; test: Cytotoxicity against human NCI-H460 cells after 48 hrs by SRB assay; settings: NCI-H460, 48 h; how it was run: as §1
[26] = test system: HCT-15; test: Cytotoxicity against human HCT15 cells after 48 hrs by SRB assay; settings: HCT-15, 48 h; how it was run: as §1
[27] = test system: SF-539; test: Cytotoxicity against human SF539 cells after 48 hrs by SRB assay; settings: SF-539, 48 h; how it was run: as §1
[28] = test system: M14; test: Cytotoxicity against human M14 cells after 48 hrs by SRB assay; settings: M14, 48 h; how it was run: as §1
[29] = test system: SR; test: Cytotoxicity against human SR cells after 48 hrs by SRB assay; how it was run: as §2
[30] = test system: HCT-116; test: Cytotoxicity against human HCT116 cells after 48 hrs by SRB assay; settings: HCT-116, 48 h; how it was run: as §1
[31] = test system: Plasmodium falciparum; test: Antimalarial activity against Plasmodium falciparum NF54 infected in human serum at 20 ug/ml after 48 hrs by fluorometric method
How it was run: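 Asynchronous P. falciparum NF54 at 1.5–2% parasitemia, 5% hematocrit in RPMI with 10% human serum, exposed 48 h at 37 °C under 90% N2/5% CO2/5% O2 at the stated concentration; parasite DNA stained with ethidium bromide after proteinase K lysis; viability % = (Flu treated − medium)/(Flu untreated − medium) ×100; triplicate.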

[32] = test system: SK-MEL-5; test: Cytotoxicity against human SK-MEL-5 cells after 48 hrs by SRB assay; settings: SK-MEL-5, 48 h; how it was run: as §1
[33] = test system: PC-3; test: Cytotoxicity against human PC3 cells after 48 hrs by SRB assay; settings: PC-3, 48 h; how it was run: as §1
[34] = test system: MDA-MB-231; test: Cytotoxicity against human MDA-MB-231 cells after 48 hrs by SRB assay; settings: MDA-MB-231, 48 h; how it was run: as §1
[35] = read-out: LC50 (the source's name)

Compound: CC(=O)N1N=C(c2ccc(Nc3ccnc4cc(Cl)ccc34)cc2)CC1c1ccc(Cl)cc1 (stereo not given)
- GI50 [1]: 5.05 µM
- CC50 [1, 35]: > 100 µM
- GI50 [2]: > 100 µM
- LC50 (concentration killing 50% of cells) [2]: > 100 µM
- GI50 [3]: > 100 µM
- CC50 [3, 35]: > 100 µM
- GI50 [4]: 3.56 µM
- CC50 [4, 35]: > 100 µM
- GI50 [5]: > 100 µM
- CC50 [5, 35]: > 100 µM
- GI50 [6]: > 100 µM
- LC50 (concentration giving 50% cell loss vs time zero) [6]: > 100 µM
- GI50 [7]: 6.92 µM
- LC50 [7]: > 100 µM
- GI50 [8]: 3.58 µM
- LC50 [8]: > 100 µM
- GI50 [9]: 2.42 µM
- LC50 [9]: > 100 µM
- GI50 [10]: > 100 µM
- LC50 [10]: > 100 µM
- GI50 [11]: 3.04 µM
- CC50 [11, 35]: > 100 µM
- GI50 [12]: > 100 µM
- LC50 (50% net cell kill) [12]: > 100 µM
- LC50 [13]: > 100 µM
- GI50 [14]: > 100 µM
- CC50 [14, 35]: > 100 µM
- GI50 [15]: 3.87 µM
- LC50 [15]: > 100 µM
- GI50 [16]: 2.41 µM
- LC50 [16]: > 100 µM
- GI50 [17]: 0.57 µM
- LC50 [17]: > 100 µM
- GI50 [18]: 4.04 µM
- CC50 [18, 35]: > 100 µM
- GI50 [19]: 3.96 µM
- CC50 [19, 35]: > 100 µM
- LC50 (50% net cell kill) [20]: > 100 µM
- GI50 [21]: 7.19 µM
- LC50 [21]: > 100 µM
- GI50 [22]: > 100 µM
- LC50 (concentration killing 50% of cells) [22]: > 100 µM
- GI50 [23]: 5.4 µM
- LC50 (50% net cell kill vs time zero) [23]: > 100 µM
- GI50 [24]: > 100 µM
- LC50 [24]: > 100 µM
- GI50 [25]: > 100 µM
- LC50 [25]: > 100 µM
- GI50 [26]: 3.33 µM
- LC50 (concentration killing 50% of cells relative to time zero) [26]: > 100 µM
- GI50 [27]: > 100 µM
- CC50 [27, 35]: > 100 µM
- GI50 [28]: 5.24 µM
- CC50 [28, 35]: > 100 µM
- GI50 [29]: 0.61 µM
- LC50 [29]: > 100 µM
- GI50 [30]: 38.8 µM
- LC50 [30]: > 100 µM
- inhibition at 20 µg/mL [31]: 32.9%
- GI50 [32]: 2.2 µM
- LC50 (concentration killing 50% of cells present at time zero) [32]: > 100 µM
- GI50 [33]: 3.02 µM
- LC50 [33]: > 100 µM
- GI50 [34]: > 100 µM
- LC50 (concentration killing 50% of cells present at time zero) [34]: > 100 µM
